# Measurements published in ChEMBL document CHEMBL1146564, “Absolute configuration of sesquiterpenes from Crossopetalum tonduzii and their inhibitory effects on Epstein-Barr virus early antigen activation in Raji cells” (J Nat Prod, 2003).
# Tests used:
# Assay type in all cases: cell-based
# Raji [1] = assay: Inhibition of 12-O-tetradecanoylphorbol-13-acetate-induced EBV-early antigen activation in human Raji cells at 100 molar ratio after 48 hrs relative to TPA; design: scale not given: the % may be the effect or the level left; conditions: human gammaherpesvirus 4
# In short: (§1)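 EBV-EA induction in Raji cells (RPMI-1640). Cells were held 48 h at 37 °C with n-butyric acid (4 mmol), TPA (32 pmol = 20 ng/mL) and compound at 10–1000 mol ratio/TPA (0.32–32 nmol). EA-positive cells were detected on smears by indirect immunofluorescence. Induction is expressed as percentage relative to the TPA-only positive control. β-Carotene served as reference.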
# Raji [2] = assay: Inhibition of 12-O-tetradecanoylphorbol-13-acetate-induced EBV-early antigen activation in human Raji cells at 500 molar ratio after 48 hrs relative to TPA; design: scale not given: the % may be the effect or the level left; conditions: human gammaherpesvirus 4; in short: as §1
# Raji [3] = assay: Inhibition of 12-O-tetradecanoylphorbol-13-acetate-induced EBV-early antigen activation in human Raji cells at 1000 molar ratio after 48 hrs relative to TPA; design: scale not given: the % may be the effect or the level left; conditions: human gammaherpesvirus 4; in short: as §1
# Raji [4] = assay: Inhibition of 12-O-tetradecanoylphorbol-13-acetate-induced EBV-early antigen activation in human Raji cells at 10 molar ratio after 48 hrs relative to TPA; design: scale not given: the % may be the effect or the level left; conditions: human gammaherpesvirus 4; in short: as §1
# [5] = Cytotoxicity against human Raji cells assessed as cell viability at 1000 molar ratio/TPA after 48 hrs; conditions: read-out: Activity
# In short: (§2)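 Raji cells (EBV genome-carrying Burkitt's lymphoma lymphoblastoid line) in RPMI-1640 were incubated 48 h at 37 °C with n-butyric acid (4 mmol), TPA (32 pmol = 20 ng/mL) and test compound at 10, 100, 500 or 1000 mol ratio to TPA (0.32, 3.2, 16, 32 nmol). Viability is given as percentage of Raji cells.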
# [6] = Cytotoxicity against human Raji cells assessed as cell viability at 500 molar ratio/TPA after 48 hrs; conditions: read-out: Activity; in short: as §2
# [7] = Cytotoxicity against human Raji cells assessed as cell viability at 100 molar ratio/TPA after 48 hrs; conditions: read-out: Activity; in short: as §2
# [8] = Cytotoxicity against human Raji cells assessed as cell viability at 10 molar ratio/TPA after 48 hrs; conditions: read-out: Activity; in short: as §2
Structure (SMILES),Activity (Raji [1]),Activity (Raji [2]),Activity (Raji [3]),Activity (Raji [4]),"viability at 48 h, 1000 molar ratio/TPA [5]","viability at 48 h, 500 molar ratio/TPA [6]","viability at 48 h, 100 molar ratio/TPA [7]","viability at 48 h, 10 molar ratio/TPA [8]"
CCC(C)C(=O)OC[C@]12[C@H](OC(=O)c3ccccc3)[C@@H](OC(C)=O)[C@@H]3[C@@H](OC(C)=O)[C@]1(OC3(C)C)[C@@](C)(O)C[C@H](OC(=O)c1ccccc1)[C@@H]2OC(C)=O (stereo not given in full),75.9%,33.8%,4.6%,96%,60%,> 80%,> 80%,> 80%
CCC(C)C(=O)OC[C@]12[C@H](OC(=O)c3ccccc3)[C@@H](O)[C@@H]3[C@@H](O)[C@]1(OC3(C)C)[C@@](C)(O)C[C@H](OC(C)=O)[C@@H]2OC(C)=O (stereo not given in full),74%,32.7%,0%,90.1%,60%,> 80%,> 80%,> 80%
CCC(C)C(=O)OC[C@]12[C@H](OC(=O)c3ccccc3)[C@@H](OC(C)=O)[C@@H]3[C@@H](OC(C)=O)[C@]1(OC3(C)C)[C@@](C)(O)C[C@H](OC(C)=O)[C@@H]2OC(C)=O (stereo not given in full),79.2%,22%,0%,96.7%,70%,> 80%,> 80%,> 80%
CCC(C)C(=O)OC[C@]12[C@H](OC(=O)c3ccccc3)[C@@H](OC(C)=O)[C@@H]3[C@@H](O)[C@]1(OC3(C)C)[C@@](C)(O)C[C@H](OC(C)=O)[C@@H]2OC(C)=O (stereo not given in full),77.4%,21.8%,0%,94.1%,70%,> 80%,> 80%,> 80%
CC1=C(/C=C/C(C)=C/C=C/C(C)=C/C=C/C=C(C)/C=C/C=C(C)/C=C/C2=C(C)CCCC2(C)C)C(C)(C)CCC1 [BETA CAROTENE],,,8.6%,100%,,80%,100%,100%
CCC(C)C(=O)OC[C@]12[C@H](OC(=O)c3ccccc3)[C@@H](OC(C)=O)[C@@H]3[C@@H](OC(C)=O)[C@]1(OC3(C)C)[C@@](C)(O)C[C@H](O)[C@@H]2OC(C)=O (stereo not given in full),73.7%,31.2%,0%,90.5%,60%,> 80%,> 80%,> 80%
